Experiments:
[1] = biological target: T1, Potassium-transporting ATPase (Rattus norvegicus) (UniProt P09626+P18598); experiment: Inhibition of pentagastrin-stimulated gastric acid secretion at a single dose of 10 umol/kg.; type: functional; conditions: Stomach
In short: (§1)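 Anesthetized, lumen-perfused rats were given pentagastrin to stimulate gastric acid secretion, and compounds were given iv. The value is an ED50 (µmol/kg iv) with 95% confidence limits, or percent inhibition ± SEM at a single 10 µmol/kg iv dose.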

Canis familiaris [2] = experiment: Mean percent peak inhibition of histamine-stimulated gastric acid secretion in the heidenhain pouch dog following a single dose of 1 umol/kg through iv administration.; type: functional; conditions: Canis lupus familiaris, Stomach
Canis familiaris [3] = experiment: Mean percent peak inhibition of histamine-stimulated gastric acid secretion in the heidenhain pouch dog following a single dose of 4 umol/kg through oral administration.; type: functional; conditions: Canis lupus familiaris, Stomach
[4] = biological target: Potassium-transporting ATPase (Sus scrofa, UniProt P19156); experiment: Inhibition of K+ -stimulated gastric ATPase activity was measured using lyophilized gastric vesicles at pH 7; type: tissue-based, Stomach
In short: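 K+-stimulated ATPase activity was measured in lyophilized (permeabilized) gastric vesicles at pH 7. The value is an IC50, or percent inhibition at the stated concentration where no IC50 could be determined.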

[5] = biological target: T1, Potassium-transporting ATPase (Rattus norvegicus); experiment: Inhibition of pentagastrin-stimulated gastric acid secretion in the anesthetized rat after iv administration; type: functional, organism-based; conditions: Stomach; in short: as §1

Potassium-transporting ATPase, sequence (P18434 whole entry): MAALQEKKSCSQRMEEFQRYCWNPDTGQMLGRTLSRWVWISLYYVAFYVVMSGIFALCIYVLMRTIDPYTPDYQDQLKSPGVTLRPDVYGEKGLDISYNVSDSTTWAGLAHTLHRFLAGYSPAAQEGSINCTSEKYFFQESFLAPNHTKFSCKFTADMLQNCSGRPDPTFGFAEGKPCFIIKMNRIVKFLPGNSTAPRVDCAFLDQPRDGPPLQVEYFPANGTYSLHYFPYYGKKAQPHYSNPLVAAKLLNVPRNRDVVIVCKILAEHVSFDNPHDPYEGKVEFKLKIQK
Potassium-transporting ATPase, sequence (P19156 whole entry): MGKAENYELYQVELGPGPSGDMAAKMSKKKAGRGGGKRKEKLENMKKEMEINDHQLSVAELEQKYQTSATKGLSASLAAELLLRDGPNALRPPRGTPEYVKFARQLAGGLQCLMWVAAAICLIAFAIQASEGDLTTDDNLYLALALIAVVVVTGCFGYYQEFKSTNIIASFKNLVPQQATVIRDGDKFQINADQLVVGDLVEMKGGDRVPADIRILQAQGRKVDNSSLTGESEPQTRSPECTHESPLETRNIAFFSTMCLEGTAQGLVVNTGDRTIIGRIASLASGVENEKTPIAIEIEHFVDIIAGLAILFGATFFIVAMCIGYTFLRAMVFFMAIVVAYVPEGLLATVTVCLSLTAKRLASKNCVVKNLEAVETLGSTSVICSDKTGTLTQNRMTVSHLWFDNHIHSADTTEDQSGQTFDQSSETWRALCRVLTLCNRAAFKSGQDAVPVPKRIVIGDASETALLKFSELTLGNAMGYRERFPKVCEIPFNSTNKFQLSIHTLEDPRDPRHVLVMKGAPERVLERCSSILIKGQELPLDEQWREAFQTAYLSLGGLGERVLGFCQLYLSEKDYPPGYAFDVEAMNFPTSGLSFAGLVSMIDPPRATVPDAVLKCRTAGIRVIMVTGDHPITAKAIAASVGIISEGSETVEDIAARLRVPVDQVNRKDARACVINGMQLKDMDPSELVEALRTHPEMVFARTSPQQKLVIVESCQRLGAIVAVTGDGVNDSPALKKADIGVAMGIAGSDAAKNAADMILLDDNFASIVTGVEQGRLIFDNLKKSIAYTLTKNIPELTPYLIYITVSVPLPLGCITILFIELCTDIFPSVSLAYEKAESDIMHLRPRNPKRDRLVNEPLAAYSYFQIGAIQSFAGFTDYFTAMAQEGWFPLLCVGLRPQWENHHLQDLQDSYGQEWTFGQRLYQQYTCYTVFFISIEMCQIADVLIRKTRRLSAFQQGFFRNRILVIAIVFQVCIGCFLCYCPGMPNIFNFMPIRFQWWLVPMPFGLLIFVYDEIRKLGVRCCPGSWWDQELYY

| SMILES | inhibition [1] [%] | inhibition in vivo at 1 µmol/kg (Canis familiaris [2]) [%] | inhibition in vivo at 4 µmol/kg (Canis familiaris [3]) [%] | IC50 [4] [nM] | ED50 [5] [µmol/kg] |
| --- | --- | --- | --- | --- | --- |
| CCCC(=O)c1cnc2c(OC)cccc2c1Nc1cccc(C)c1C | 60 | 77 | 67 | 1400 | – |
| CCCC(=O)c1cnc2c(OCCOC)cccc2c1Nc1ccccc1C | – | 51 | 81 | – | 2.75 |
| CCCC(=O)c1cnc2c(C=O)cccc2c1Nc1ccccc1C | 64 | 51 | – | 1200 | – |
| Cc1ccccc1Nc1c(C(=O)C(C)C)cnc2c(CO)cccc12 | – | – | – | – | 1.86 |
| CCCC(=O)c1cnc2c(Oc3cnccn3)cccc2c1Nc1ccccc1C | – | 49 | 43 | 2000 | 2.9 |
| CCCC(=O)c1cnc2c(C(=O)OC)cccc2c1Nc1ccccc1C | – | – | – | 580 | 13.4 |
| CCCC(=O)c1cnc2c(C)cccc2c1Nc1c(C)cccc1C | – | 45 | – | 3100 | 2.88 |
| CCCC(=O)c1cnc2c(OC)cccc2c1Nc1ccccc1OC | – | 73 | 18 | 1500 | 3.56 |
| CCC(=O)c1cnc2c(OCCO)cccc2c1Nc1ccccc1C | – | 82 | 82 | 760 | 1.72 |
| Cc1cc(F)ccc1Nc1c(C(=O)C(C)C)cnc2c(OCCO)cccc12 | – | 66 | 75 | 1600 | 4.2 |
| CCCC(=O)c1cnc2ccccc2c1Nc1ccccc1C | – | – | – | – | 5.45 |
| CCCC(=O)c1cnc2c(OCCCNC(C)=O)cccc2c1Nc1c(C)cccc1C | 75 | 86 | 40 | 1800 | – |
| CCC(=O)c1cnc2c(Oc3ccccn3)cccc2c1Nc1c(C)cccc1C | 77 | 81 | – | 4700 | – |
| CCCC(=O)c1cnc2c(OC)cccc2c1Nc1c(C)cc(C)cc1C | – | – | – | 3100 | 10.8 |
| CCCC(=O)c1cnc2c(OCCOCCOCCO)cccc2c1Nc1ccccc1C | – | 20 | 78 | – | – |
| CCCC(=O)c1cnc2c(OCCO)cccc2c1Nc1ccccc1C | – | 64 | 96 | – | 2.4 |
| CCCC(=O)c1cnc2c(/C=C/CO)cccc2c1Nc1ccccc1C | 68 | 17 | – | 2300 | – |
| CCCC(=O)c1cnc2c(C)cccc2c1Nc1ccccc1C | – | 38 | – | 3000 | 3.12 |
| CCCC(=O)c1cnc2c(OC)cccc2c1Nc1ccc(OC(=O)CC)cc1C | – | – | 45 | 19000 | – |

| SMILES | inhibition [1] [%] | inhibition in vivo at 1 µmol/kg (Canis familiaris [2]) [%] | inhibition in vivo at 4 µmol/kg (Canis familiaris [3]) [%] | IC50 [4] [nM] | ED50 [5] [µmol/kg] |
| --- | --- | --- | --- | --- | --- |
| CCCC(=O)c1cnc2c(C)cccc2c1Nc1ccccc1OC | – | – | – | 2200 | 3.98 |
| CCCC(=O)c1cnc2c(C)cccc2c1Nc1ccccc1CC | – | 66 | – | 2900 | 3.05 |
| Cc1cc(F)ccc1Nc1c(C(=O)C(C)C)cnc2c(CO)cccc12 | – | 59 | 42 | – | 3.57 |
| Cc1cc(O)ccc1Nc1c(C(=O)C(C)C)cnc2c(CO)cccc12 | – | 47 | – | 36 | 1.72 |
| CCCC(=O)c1cnc2c(C)cccc2c1Nc1ccc(OC)cc1OC | – | 41 | – | 2400 | 3.9 |
| CCCC(=O)c1cnc2c(OCCO)cccc2c1Nc1ccc(F)cc1C | – | 44 | 80 | – | 2.92 |
| CCCC(=O)c1cnc2c(N)cccc2c1Nc1c(C)cccc1C | 57 | – | – | 5800 | – |
| CCCC(=O)c1cnc2c(CO)cccc2c1Nc1ccc(O)cc1C | – | 64 | 29 | – | 2.09 |
| CCCC(=O)c1cnc2c(NCCO)cccc2c1Nc1ccccc1C | 62 | – | – | 7100 | – |
| CCCC(=O)c1cnc2c(C)cccc2c1Nc1ccc(OC)cc1C | – | – | – | 1700 | 4.7 |
| CCCC(=O)c1cnc2c(OC)cccc2c1Nc1ccc(OC)cc1OC | 53 | – | – | 2100 | – |
| CCCC(=O)c1cnc2c(OC)cc(O)cc2c1Nc1ccc(F)cc1C | 54 | – | – | 2100 | – |
| CCC(=O)c1cnc2c(CO)cccc2c1Nc1ccccc1C | 74 | 83 | 35 | 380 | – |
| CCCC(=O)c1cnc2c(OCCCN3CCCC3)cccc2c1Nc1ccccc1C | 31 | – | – | 510 | – |
| CCCC(=O)c1cnc2c(OC)cccc2c1Nc1c(C)cc(O)c(O)c1C | 50 | – | – | 2800 | – |
| CCCC(=O)c1cnc2c(CC(=O)O)cccc2c1Nc1ccccc1C | 24 | – | – | 7200 | – |
| CCCC(=O)c1cnc2c(C3COCO3)cccc2c1Nc1ccccc1C (centres undefined) | 31 | – | – | 36000 | – |
| CCCC(=O)c1cnc2c(OCCCN3CCCCC3)cccc2c1Nc1ccccc1C | 31 | – | – | 500 | – |
| CCCC(=O)c1cnc2c(OCCOCCO)cccc2c1Nc1ccccc1C | – | 52 | – | – | 1.89 |

| SMILES | inhibition [1] [%] | inhibition in vivo at 1 µmol/kg (Canis familiaris [2]) [%] | inhibition in vivo at 4 µmol/kg (Canis familiaris [3]) [%] | IC50 [4] [nM] | ED50 [5] [µmol/kg] |
| --- | --- | --- | --- | --- | --- |
| CCC(=O)c1cnc2c(OCCCNc3nccs3)cccc2c1Nc1c(C)cccc1C | 48 | – | – | 1700 | – |
| CCCC(=O)c1cnc2c(OCCCN(C)Cc3ccccc3)cccc2c1Nc1ccccc1C | 39 | – | – | 650 | – |
| CCCC(=O)c1cnc2cc(O)ccc2c1Nc1ccccc1C | 56 | – | – | 1200 | – |
| CCCC(=O)c1cnc2c(C(C)O)cccc2c1Nc1ccc(O)cc1C (centres undefined) | – | 30 | – | 61 | 2.74 |
| CCCC(=O)c1cnc2c(OCCCC(=O)Nc3ccncc3)cccc2c1Nc1ccccc1C | 46 | – | – | 2600 | – |
| CCCC(=O)c1cnc2c(O)cccc2c1Nc1ccccc1C | 39 | – | – | 3300 | – |
| C=CC(O)c1cccc2c(Nc3ccccc3C)c(C(=O)CCC)cnc12 (centres undefined) | 49 | – | – | 660 | – |
| CCCC(=O)c1cnc2c(OCCCC(=O)OCC)cccc2c1Nc1ccccc1C | 52 | – | – | 1600 | – |
| CCCC(=O)c1cnc2c(OC)cccc2c1Nc1ccc(O)cc1 | 39 | – | – | 670 | – |
| CCCC(=O)c1cnc2ccc(N)cc2c1Nc1c(C)cccc1C | 35 | – | – | 160 | – |
| CCCC(=O)c1cnc2c(OCCCN(C)C)cccc2c1Nc1ccccc1C | 43 | 14 | – | 390 | – |
| CCCC(=O)c1cnc2c(CCCO)cccc2c1Nc1ccccc1C | 63 | – | 48 | 2600 | – |
| CCCC(=O)c1cnc2c(C(C)=O)cccc2c1Nc1ccccc1C | 37 | – | – | 1500 | – |
| CCC(=O)c1cnc2c(CO)cccc2c1Nc1ccc(O)cc1C | 90 | 59 | 24 | 180 | – |
| CCCC(=O)c1cnc2c(OC)cccc2c1Nc1ccc(OC)cc1C | – | 71 | – | 1270 | 7.61 |
| CCCC(=O)c1cnc2c(OC)cccc2c1Nc1ccccc1OCC | – | – | – | 2000 | 4.9 |
| CCCC(=O)c1cnc2c(CO)cccc2c1Nc1ccccc1C | – | 39 | 56 | – | 1.72 |
| CCCC(=O)c1cnc2c(OCCO)cccc2c1Nc1ccc(O)cc1C | 70 | – | – | 210 | – |
